{
  "source": "ChEMBL document CHEMBL5712070",
  "about": "“Discovery of a chemical probe for the L3MBTL3 methyllysine reader domain” (Nat Chem Biol, 2013)",
  "key": {"[1]": {"biological_target": "T1, Lethal(3)malignant brain tumor-like protein 3 (Homo sapiens) (UniProt Q96JM7)", "T1 sequence (whole entry)": "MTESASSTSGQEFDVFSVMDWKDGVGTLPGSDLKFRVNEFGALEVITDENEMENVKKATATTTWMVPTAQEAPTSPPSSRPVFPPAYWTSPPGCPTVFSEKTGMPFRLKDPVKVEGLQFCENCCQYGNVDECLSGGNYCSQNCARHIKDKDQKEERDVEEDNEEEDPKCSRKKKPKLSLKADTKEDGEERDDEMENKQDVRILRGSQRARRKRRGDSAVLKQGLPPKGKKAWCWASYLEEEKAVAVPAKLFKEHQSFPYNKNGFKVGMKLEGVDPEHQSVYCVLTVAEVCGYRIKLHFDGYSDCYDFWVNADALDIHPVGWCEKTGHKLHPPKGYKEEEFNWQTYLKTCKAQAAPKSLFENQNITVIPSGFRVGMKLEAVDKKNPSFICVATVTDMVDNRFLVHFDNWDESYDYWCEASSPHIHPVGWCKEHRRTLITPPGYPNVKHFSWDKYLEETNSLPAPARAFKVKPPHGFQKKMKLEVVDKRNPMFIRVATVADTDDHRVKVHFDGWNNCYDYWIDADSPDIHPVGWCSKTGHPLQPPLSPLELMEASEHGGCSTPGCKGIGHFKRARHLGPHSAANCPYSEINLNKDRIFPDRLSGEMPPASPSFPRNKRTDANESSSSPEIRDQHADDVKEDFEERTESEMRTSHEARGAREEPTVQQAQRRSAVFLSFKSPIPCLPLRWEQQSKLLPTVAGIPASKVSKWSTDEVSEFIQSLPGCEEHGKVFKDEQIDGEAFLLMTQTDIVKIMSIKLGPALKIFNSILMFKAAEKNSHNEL", "conditions": "dose 0.05 µM"}, "[2]": {"biological_target": "Kappa-type opioid receptor (Homo sapiens, UniProt P41145)", "sequence (P41145 whole entry)": "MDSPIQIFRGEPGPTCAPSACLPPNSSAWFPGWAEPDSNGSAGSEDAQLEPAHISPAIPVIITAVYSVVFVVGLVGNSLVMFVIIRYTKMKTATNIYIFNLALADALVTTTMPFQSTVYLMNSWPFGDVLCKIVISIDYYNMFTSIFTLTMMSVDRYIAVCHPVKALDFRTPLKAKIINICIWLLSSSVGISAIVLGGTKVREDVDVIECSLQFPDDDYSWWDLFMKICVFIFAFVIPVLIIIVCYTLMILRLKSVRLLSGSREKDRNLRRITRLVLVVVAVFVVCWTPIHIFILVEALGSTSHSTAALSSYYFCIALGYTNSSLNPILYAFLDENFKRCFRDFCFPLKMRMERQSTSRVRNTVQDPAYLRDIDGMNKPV", "assay": "Inhibition of KOR (unknown origin) by radioligand binding assay"}, "[3]": {"biological_target": "Alpha-2C adrenergic receptor (Homo sapiens, UniProt P18825)", "sequence (P18825 whole entry)": "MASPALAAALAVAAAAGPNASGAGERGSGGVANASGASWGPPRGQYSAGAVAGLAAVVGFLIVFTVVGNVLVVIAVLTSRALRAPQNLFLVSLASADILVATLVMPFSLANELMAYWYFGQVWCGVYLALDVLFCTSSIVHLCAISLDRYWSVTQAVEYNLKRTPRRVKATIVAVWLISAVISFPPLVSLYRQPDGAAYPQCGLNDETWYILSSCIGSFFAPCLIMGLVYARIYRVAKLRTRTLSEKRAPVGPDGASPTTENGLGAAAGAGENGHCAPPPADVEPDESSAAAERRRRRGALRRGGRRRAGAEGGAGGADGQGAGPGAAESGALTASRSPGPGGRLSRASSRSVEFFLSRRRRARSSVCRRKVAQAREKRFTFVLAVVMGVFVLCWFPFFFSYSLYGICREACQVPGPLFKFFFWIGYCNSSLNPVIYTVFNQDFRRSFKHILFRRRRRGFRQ", "assay": "Inhibition of alpha2C receptor (unknown origin) by radioligand binding assay"}, "[4]": {"biological_target": "T1, Lethal(3)malignant brain tumor-like protein 3 (Homo sapiens)", "conditions": "dose 0.01 µM"}, "[5]": {"biological_target": "T1, Lethal(3)malignant brain tumor-like protein 3 (Homo sapiens)", "assay": "Binding affinity to GFP-tagged full length L3MBTL3 (unknown origin) assessed as protein half life at 1 uM"}, "[6]": {"biological_target": "T2, Lethal(3)malignant brain tumor-like protein 3 (Homo sapiens, UniProt Q96JM7)", "T2 sequence (Q96JM7 whole entry)": "T1 sequence (whole entry)", "assay": "Inhibition of GFP-3MBT tagged L3MBTL3 (unknown origin) expressed in HEK293 cells assessed as disruption of foci formation by immunofluorescence assay", "format": "cell-based", "procedure,_shortened": "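HEK293 cells seeded on coverslips at 100,000 cells/well, transfected 16–24 h later with GFP-3MBT and expressed for 48 h. Compound given at the indicated concentrations for at least 24 h before imaging. Nuclei stained with Hoechst 33342 for 30 min, then spinning-disk confocal imaging. Foci quantified as % GFP intensity.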"}, "[7]": {"organism": "Homo sapiens", "assay": "Binding affinity to L3MBTL3 D381A mutant (unknown origin) by ITC assay"}, "[8]": {"biological_target": "T2, Lethal(3)malignant brain tumor-like protein 3", "assay": "Inhibition of GFP-3MBT tagged L3MBTL3 (unknown origin) expressed in HEK293 cells assessed as reduction in recovery of fluorescence intensity measured up to 60 secs by FRAP assay"}, "[9]": {"biological_target": "Mortality factor 4-like protein 1 (Homo sapiens, UniProt Q9UBU8)", "sequence (Q9UBU8 whole entry)": "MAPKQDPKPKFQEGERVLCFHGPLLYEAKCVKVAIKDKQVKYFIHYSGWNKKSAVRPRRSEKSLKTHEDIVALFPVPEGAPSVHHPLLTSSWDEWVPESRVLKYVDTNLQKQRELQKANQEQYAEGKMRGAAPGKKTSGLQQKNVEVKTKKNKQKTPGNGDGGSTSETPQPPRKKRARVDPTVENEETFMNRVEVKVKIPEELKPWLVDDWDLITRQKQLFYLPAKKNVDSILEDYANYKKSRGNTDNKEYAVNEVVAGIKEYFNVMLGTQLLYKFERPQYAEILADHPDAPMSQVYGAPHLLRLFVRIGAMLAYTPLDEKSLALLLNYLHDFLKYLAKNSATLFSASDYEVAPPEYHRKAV", "assay": "Binding affinity to MRG15 (unknown origin) by ITC assay"}, "[10]": {"biological_target": "T2, Lethal(3)malignant brain tumor-like protein 3", "assay": "Binding affinity to GFP-3MBT tagged L3MBTL3 (unknown origin) assessed as diffusion coefficient at 0.1 uM (reference value: 0.1272 um2/s)"}, "[11]": {"biological_target": "Scm-like with four MBT domains protein 1 (Homo sapiens, UniProt Q9UHJ3)", "sequence (Q9UHJ3 whole entry, the tested form may be a part)": "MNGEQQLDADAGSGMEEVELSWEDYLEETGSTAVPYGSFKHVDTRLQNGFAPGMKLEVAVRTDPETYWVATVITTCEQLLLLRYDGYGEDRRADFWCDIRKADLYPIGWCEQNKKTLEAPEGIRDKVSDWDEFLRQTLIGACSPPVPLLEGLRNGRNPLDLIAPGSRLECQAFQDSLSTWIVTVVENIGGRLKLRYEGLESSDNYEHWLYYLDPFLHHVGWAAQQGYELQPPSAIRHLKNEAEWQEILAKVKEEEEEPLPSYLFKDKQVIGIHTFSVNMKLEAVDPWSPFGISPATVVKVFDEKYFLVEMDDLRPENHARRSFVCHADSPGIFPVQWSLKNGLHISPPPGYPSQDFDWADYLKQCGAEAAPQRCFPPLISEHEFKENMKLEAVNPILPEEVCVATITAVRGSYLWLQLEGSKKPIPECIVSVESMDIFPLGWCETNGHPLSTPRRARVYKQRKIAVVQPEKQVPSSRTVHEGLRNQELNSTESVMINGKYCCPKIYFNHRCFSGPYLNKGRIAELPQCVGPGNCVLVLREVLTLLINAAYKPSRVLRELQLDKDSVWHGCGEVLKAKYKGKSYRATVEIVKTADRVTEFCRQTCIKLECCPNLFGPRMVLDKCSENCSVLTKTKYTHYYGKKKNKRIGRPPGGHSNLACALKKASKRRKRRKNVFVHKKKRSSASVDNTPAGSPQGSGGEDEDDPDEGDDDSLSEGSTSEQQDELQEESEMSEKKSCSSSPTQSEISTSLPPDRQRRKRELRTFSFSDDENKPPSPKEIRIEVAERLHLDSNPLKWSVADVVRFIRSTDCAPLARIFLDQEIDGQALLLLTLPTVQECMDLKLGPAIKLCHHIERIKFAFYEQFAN", "assay": "Inhibition of MBT domain containing SFMBT (unknown origin) using H4K20me2 peptide by Alpha-Screen methylated histone peptide competition assay"}, "[12]": {"biological_target": "T2, Lethal(3)malignant brain tumor-like protein 3", "assay": "Inhibition of L3MBTL3 (unknown origin) using H4K20me2 peptide by Alpha-Screen methylated histone peptide competition assay"}, "[13]": {"biological_target": "T3, Muscarinic acetylcholine receptor M1 (Homo sapiens, UniProt P11229)", "T3 sequence (P11229 whole entry)": "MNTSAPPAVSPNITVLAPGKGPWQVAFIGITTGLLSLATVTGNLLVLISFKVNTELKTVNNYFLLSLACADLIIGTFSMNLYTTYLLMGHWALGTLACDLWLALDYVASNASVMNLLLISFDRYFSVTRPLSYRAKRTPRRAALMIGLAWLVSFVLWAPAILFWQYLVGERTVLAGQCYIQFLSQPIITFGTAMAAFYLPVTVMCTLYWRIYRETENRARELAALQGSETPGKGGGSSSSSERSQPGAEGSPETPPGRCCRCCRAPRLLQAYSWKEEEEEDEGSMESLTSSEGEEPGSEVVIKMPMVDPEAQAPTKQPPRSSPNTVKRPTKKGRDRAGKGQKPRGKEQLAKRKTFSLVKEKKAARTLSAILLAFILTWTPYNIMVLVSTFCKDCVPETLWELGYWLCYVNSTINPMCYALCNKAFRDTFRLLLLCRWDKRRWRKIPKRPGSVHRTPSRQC", "assay": "Inhibition of M1 receptor (unknown origin) by radioligand binding assay", "procedure,_shortened": "(§1)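 Radioligand competition binding; the value is reported as a Ki.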"}, "[14]": {"biological_target": "T2, Lethal(3)malignant brain tumor-like protein 3", "assay": "Binding affinity to GFP-tagged full length L3MBTL3 (unknown origin) assessed as diffusion coefficient at 1 uM (reference value: 0.037549815 um2/s)"}, "[15]": {"biological_target": "T1, Lethal(3)malignant brain tumor-like protein 3 (Homo sapiens)", "conditions": "dose 0.5 µM"}, "[16]": {"biological_target": "T3, Muscarinic acetylcholine receptor M1", "assay": "Inhibition of M1 receptor (unknown origin) by Ca2+ mobilization assay", "format": "functional"}, "[17]": {"biological_target": "T1, Lethal(3)malignant brain tumor-like protein 3 (Homo sapiens)", "conditions": "dose 0.1 µM"}, "[18]": {"biological_target": "T2, Lethal(3)malignant brain tumor-like protein 3", "assay": "Binding affinity to GFP-tagged full length L3MBTL3 (unknown origin) assessed as diffusion coefficient at 0.1 uM (reference value: 0.037549815 um2/s)"}, "[19]": {"assay": "Binding affinity to L3MBTL3 F387A mutant (unknown origin) by ITC assay", "parameters": "species or system Homo sapiens"}, "[20]": {"biological_target": "T1, Lethal(3)malignant brain tumor-like protein 3 (Homo sapiens)", "assay": "Binding affinity to GFP-3MBT tagged L3MBTL3 (unknown origin) assessed as protein half life at 1 uM"}, "[21]": {"biological_target": "Muscarinic acetylcholine receptor M2 (Homo sapiens, UniProt P08172)", "sequence (P08172 whole entry)": "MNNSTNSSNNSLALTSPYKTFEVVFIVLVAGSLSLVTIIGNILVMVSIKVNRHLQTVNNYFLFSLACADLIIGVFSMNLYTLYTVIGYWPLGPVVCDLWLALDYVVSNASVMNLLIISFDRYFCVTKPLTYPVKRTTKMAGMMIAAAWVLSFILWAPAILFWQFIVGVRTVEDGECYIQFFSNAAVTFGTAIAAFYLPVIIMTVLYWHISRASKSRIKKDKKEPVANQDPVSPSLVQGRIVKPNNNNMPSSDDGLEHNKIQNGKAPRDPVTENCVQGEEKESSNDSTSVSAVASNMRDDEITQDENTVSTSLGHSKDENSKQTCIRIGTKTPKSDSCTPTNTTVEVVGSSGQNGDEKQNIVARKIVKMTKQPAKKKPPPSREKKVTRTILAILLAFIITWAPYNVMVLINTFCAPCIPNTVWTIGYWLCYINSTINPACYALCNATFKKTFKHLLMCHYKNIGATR", "assay": "Inhibition of M2 receptor (unknown origin) by radioligand binding assay", "procedure,_shortened": "as §1"}},
  "note": "Calls of active or inactive are those of the source. The calls are words filed in the database; no cut-off is given here.",
  "data": [
    {"smiles": "O=C(c1ccc(C(=O)N2CCC(N3CCCC3)CC2)c(Nc2ccccc2)c1)N1CCC(N2CCCC2)CC1", "values": [
      {"measurement": "T1/2", "setting": "[1]", "value": 6.5, "unit": "s"},
      {"measurement": "Ki", "setting": "[2]", "value": 4000, "unit": "nM"},
      {"measurement": "Ki", "setting": "[3]", "value": 860, "unit": "nM"},
      {"measurement": "T1/2", "setting": "[4]", "value": 7, "unit": "s"},
      {"measurement": "T1/2", "setting": "[5]", "value": 19.9, "unit": "s"},
      {"measurement": "IC50", "setting": "[6]", "value": 500, "unit": "nM"},
      {"measurement": "Activity", "setting": "[7]", "value": "inactive"},
      {"measurement": "IC50", "setting": "[8]", "value": 50, "unit": "nM"},
      {"measurement": "Kd", "setting": "[9]", "value": 28900, "unit": "nM"},
      {"measurement": "Diffusion coefficient", "setting": "[10]", "value": 0.311, "unit": "um2/s"},
      {"measurement": "IC50", "setting": "[11]", "value": "> 30000", "unit": "nM"},
      {"measurement": "IC50", "setting": "[12]", "value": 40, "unit": "nM"},
      {"measurement": "Ki", "setting": "[13]", "value": 97, "unit": "nM"},
      {"measurement": "Diffusion coefficient", "setting": "[14]", "value": 0.051, "unit": "um2/s"},
      {"measurement": "T1/2", "setting": "[15]", "value": 20.3, "unit": "s"},
      {"measurement": "IC50", "setting": "[16]", "value": 3500, "unit": "nM"},
      {"measurement": "T1/2", "setting": "[17]", "value": 20.1, "unit": "s"},
      {"measurement": "Diffusion coefficient", "setting": "[18]", "value": 0.05, "unit": "um2/s"},
      {"measurement": "Kd", "setting": "[19]", "value": 1000, "unit": "nM"},
      {"measurement": "T1/2", "setting": "[20]", "value": 3.6, "unit": "s"},
      {"measurement": "Ki", "setting": "[21]", "value": 72, "unit": "nM"}
    ]}
  ]
}
